Laboratory results published in ChEMBL document CHEMBL1158452, “Na+ currents in cardioprotection: better to be late” (J Med Chem, 2009).
Active and inactive are the calls of the source. The rule behind the calls is not given here.

Key:
Heart [1] = experiment: Cardioprotective activity in Langendorff-perfused guinea pig heart assessed as inhibition of global ischemia-induced diastolic contracture at 1 uM; format: functional; details: Cavia porcellus
In short: (§1)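 Female Hartley guinea pig hearts, Langendorff-perfused at constant 800 mm H2O with modified Krebs (pH 7.4, 95% O2/5% CO2), 37 °C, LV latex balloon. After 45-60 min equilibration, compound or vehicle perfused 15 min, then 50 min global normothermic ischemia and 60 min reperfusion; one concentration per heart. LVDP, end-diastolic pressure, heart rate, dP/dt, coronary flow recorded.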

[2] = target: T1, Sodium channel protein type 5 subunit alpha (Homo sapiens, UniProt Q14524); experiment: Inhibition of human Nav1.5 channel expressed in HEK293 cells assessed as blockade of veratridine-induced late inward sodium current elicited at -30 mV from holding potential -110 mV at 10 uM by patch clamp method; format: cell-based
In short: (§2)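 HEK293 cells expressing hNaV1.5, room temperature (19-22 °C). Pipette (mmol): NaCl 10, CsCl 110, CaCl2 1, HEPES 10, EGTA 10, Mg-ATP 5, glucose 10, pH 7.3; bath: NaCl 30, CsCl 100, MgCl2 2, CaCl2 2, HEPES 10, glucose 5, pH 7.4. Veratridine 40 μM; 350 ms pulses to -30 mV at 0.2 Hz; late INa = mean current over last 10 ms; DMSO final 0.1%.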

[3] = target: T1, Sodium channel protein type 5 subunit alpha; experiment: Inhibition of human Nav1.5 channel expressed in HEK293 cells assessed as blockade of veratridine-induced late inward sodium current elicited at -30 mV from holding potential -90 mV at 10 uM by patch clamp method; format: cell-based; in short: as §2
Cardiac atrium = details: Rattus norvegicus, Wistar, 1 uM
Plasma = experiment: Cardioprotective activity in […] Landrace pig assessed decrease in troponin 1 plasma level administered iv 60 mins before ischemia measured after 6 hrs of reperfusion; format: functional, organism-based; details: Sus scrofa
Sus scrofa [4] = species: Sus scrofa; experiment: Cardioprotective activity against myocardial ischemia-reperfusion in Landrace pig heart assessed as prevention of post reperfusion injury after 48 hrs; format: functional, tissue-based
In short: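 Anaesthetised male Landrace pigs (18-25 kg); LCX occluded 60 min, reperfused 48 h. Compound i.v. bolus 10 min pre-ischemia plus infusion through occlusion and first 30 min reperfusion. Evans blue delineates area at risk, TTC (0.1%) stains viable tissue; 10 mm LV slices imaged; necrosis expressed as % of area at risk. Means ± SEM; ANOVA with Dunnett's test.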

[5] = Cardioprotective activity in […] Landrace pig heart assessed decrease in myocardial infarct volume […] followed by 30 mins of reperfusion; format: functional, Sus scrofa; parameters: scale not given: the % may be the effect or the level left
Sus scrofa [6] = experiment: Cardioprotective activity in […] Landrace pig heart assessed as change collateral circulation administered iv 60 mins before ischemia followed by 48 hrs of reperfusion; format: functional, organism-based
Sus scrofa [7] = experiment: Cardioprotective activity in […] Landrace pig heart assessed as change in blood flow administered iv 60 mins before ischemia followed by 48 hrs of reperfusion; format: functional, organism-based
Heart [8] = experiment: Cardiovascular activity in Langendorff-perfused guinea pig heart assessed as change in heart rate at 1 uM; format: functional, Cavia porcellus; in short: as §1
[9] = Cardioprotective activity in […] Landrace pig heart assessed decrease in myocardial infarct size […]; format: functional, Sus scrofa; parameters: scale not given: the % may be the effect or the level left
Heart [10] = experiment: Cardiovascular activity in Langendorff-perfused guinea pig heart assessed as change in left ventricular developed pressure at 1 uM; format: functional, Cavia porcellus; in short: as §1
Sus scrofa [11] = species: Sus scrofa; experiment: Cardioprotective activity in […] Landrace pig assessed enhancement of Na+ current; format: functional, organism-based
Heart [12] = experiment: Cardiovascular activity in Langendorff-perfused guinea pig heart assessed as change in coronary vascular resistance at 1 uM; format: functional, Cavia porcellus; in short: as §1

T1 sequence (Q14524 whole entry): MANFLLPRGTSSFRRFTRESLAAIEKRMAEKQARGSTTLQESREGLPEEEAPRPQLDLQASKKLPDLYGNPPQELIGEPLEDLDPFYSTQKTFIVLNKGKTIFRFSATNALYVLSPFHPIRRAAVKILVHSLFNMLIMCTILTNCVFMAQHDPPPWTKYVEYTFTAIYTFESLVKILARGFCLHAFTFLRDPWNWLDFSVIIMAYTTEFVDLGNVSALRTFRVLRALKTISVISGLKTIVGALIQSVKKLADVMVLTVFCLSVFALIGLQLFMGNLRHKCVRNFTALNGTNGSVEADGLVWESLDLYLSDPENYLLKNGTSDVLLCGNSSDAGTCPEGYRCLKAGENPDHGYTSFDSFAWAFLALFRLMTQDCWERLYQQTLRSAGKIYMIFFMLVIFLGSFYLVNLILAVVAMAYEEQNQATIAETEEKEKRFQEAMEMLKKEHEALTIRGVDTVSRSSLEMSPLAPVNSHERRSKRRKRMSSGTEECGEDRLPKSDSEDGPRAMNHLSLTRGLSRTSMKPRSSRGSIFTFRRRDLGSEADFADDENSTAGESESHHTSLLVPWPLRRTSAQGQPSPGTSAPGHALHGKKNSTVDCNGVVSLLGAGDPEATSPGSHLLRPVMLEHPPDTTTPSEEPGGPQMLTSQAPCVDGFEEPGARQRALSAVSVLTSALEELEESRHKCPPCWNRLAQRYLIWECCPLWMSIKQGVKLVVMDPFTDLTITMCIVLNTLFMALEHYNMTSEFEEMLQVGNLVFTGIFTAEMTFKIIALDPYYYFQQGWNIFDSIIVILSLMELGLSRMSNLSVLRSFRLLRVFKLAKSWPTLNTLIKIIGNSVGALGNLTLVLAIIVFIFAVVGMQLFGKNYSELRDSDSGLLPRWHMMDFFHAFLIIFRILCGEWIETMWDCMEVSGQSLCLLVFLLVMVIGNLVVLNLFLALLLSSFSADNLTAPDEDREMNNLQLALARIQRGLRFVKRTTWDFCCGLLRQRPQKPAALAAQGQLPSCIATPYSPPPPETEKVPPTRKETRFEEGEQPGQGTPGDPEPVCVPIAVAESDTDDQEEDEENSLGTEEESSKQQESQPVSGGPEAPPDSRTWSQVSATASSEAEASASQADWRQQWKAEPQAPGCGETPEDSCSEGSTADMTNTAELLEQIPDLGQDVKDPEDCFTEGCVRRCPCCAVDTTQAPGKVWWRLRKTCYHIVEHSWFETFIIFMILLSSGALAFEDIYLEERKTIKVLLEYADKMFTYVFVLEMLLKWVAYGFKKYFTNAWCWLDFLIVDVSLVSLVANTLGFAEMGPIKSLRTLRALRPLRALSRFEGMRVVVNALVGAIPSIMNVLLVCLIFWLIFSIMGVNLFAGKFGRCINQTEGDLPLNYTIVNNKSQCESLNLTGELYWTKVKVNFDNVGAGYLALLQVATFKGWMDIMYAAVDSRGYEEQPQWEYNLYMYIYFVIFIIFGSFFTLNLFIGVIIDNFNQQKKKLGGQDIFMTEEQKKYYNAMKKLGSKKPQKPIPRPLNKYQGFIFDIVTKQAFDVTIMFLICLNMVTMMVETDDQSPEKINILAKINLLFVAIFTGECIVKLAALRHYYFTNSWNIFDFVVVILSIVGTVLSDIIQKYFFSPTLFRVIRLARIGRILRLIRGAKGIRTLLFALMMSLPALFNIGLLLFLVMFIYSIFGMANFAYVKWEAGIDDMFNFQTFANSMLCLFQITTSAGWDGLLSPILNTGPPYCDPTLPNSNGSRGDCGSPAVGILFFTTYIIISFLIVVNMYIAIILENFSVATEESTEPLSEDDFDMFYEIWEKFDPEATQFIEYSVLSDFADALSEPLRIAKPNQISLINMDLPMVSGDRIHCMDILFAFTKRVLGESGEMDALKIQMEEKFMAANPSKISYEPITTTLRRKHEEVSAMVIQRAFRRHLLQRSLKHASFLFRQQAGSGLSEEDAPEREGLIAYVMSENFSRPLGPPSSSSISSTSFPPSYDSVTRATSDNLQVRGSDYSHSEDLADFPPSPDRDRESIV

C[C@@H](CN[C@@H]1COc2ccccc2SC1)CSc1cccc(F)c1N
inhibition at 1 µM (Heart [1]): 33% | inhibition at 10 µM [2]: 11% | inhibition at 10 µM [3]: 19%

C[C@@H](CN[C@@H]1COc2ccccc2SC1)CSc1cccc2ncoc12
inhibition at 1 µM (Heart [1]): 84% | inhibition at 10 µM [2]: 16% | inhibition at 10 µM [3]: 26%

C[C@@H](CN[C@@H]1COc2ccccc2SC1)CSc1cccc2c1OCO2
inhibition at 1 µM (Heart [1]): 22% | inhibition at 10 µM [2]: 32% | inhibition at 10 µM [3]: 54%

NC1=N[C@H](O)[C@H]2[C@H]3O[C@]4(O)O[C@@H]([C@@H](O)[C@@]2(N1)[C@@H]4O)[C@]3(O)CO
inhibition (Cardiac atrium): 64%

Cc1ccccc1SC[C@@H](C)CN[C@@H]1COc2ccccc2SC1
inhibition at 10 µM [2]: 11% | inhibition at 10 µM [3]: 14%

C[C@@H](CN[C@@H]1COc2ccccc2SC1)CSc1cccc(N)c1O
inhibition at 10 µM [2]: 11% | inhibition at 10 µM [3]: 19%

CC(C)c1ccc(C(=O)N=C(N)N)cc1S(C)(=O)=O [CARIPORIDE]
Activity (Plasma): Active | Activity (Sus scrofa [4]): Active | Activity [5]: 6.8% | inhibition at 1 µM (Heart [1]): 6%

COc1cccc(SC[C@@H](C)CN[C@@H]2COc3ccccc3SC2)c1N
inhibition at 1 µM (Heart [1]): 21% | inhibition at 10 µM [2]: 13% | inhibition at 10 µM [3]: 18%

COc1cccc(SC[C@@H](C)CN[C@@H]2COc3ccccc3SC2)c1O
inhibition at 1 µM (Heart [1]): 46% | inhibition at 10 µM [2]: 35% | inhibition at 10 µM [3]: 46%

CCc1cccc(SC[C@@H](C)CN[C@@H]2COc3ccccc3SC2)c1O
inhibition at 1 µM (Heart [1]): 13% | inhibition at 10 µM [2]: 56% | inhibition at 10 µM [3]: 56%

Cc1cccc(SC[C@@H](C)CN[C@@H]2COc3ccccc3SC2)c1N
inhibition at 1 µM (Heart [1]): 35% | inhibition at 10 µM [2]: 26% | inhibition at 10 µM [3]: 26%

Cc1cccc(SC[C@@H](C)CN[C@@H]2COc3ccccc3SC2)c1O
Activity (Sus scrofa [6]): inactive | Activity (Sus scrofa [7]): inactive | Activity (Heart [8]): 0.1 bpm | Activity [9]: 3.5% | Activity (Heart [10]): -5.9 mmHg | Activity (Plasma): Active | Activity (Sus scrofa [4]): Active | Activity (Sus scrofa [11]): inactive | inhibition at 1 µM (Heart [1]): 70% | Activity (Heart [12]): -1.6 dyn.s.cm'-5.10'4 | inhibition at 10 µM [2]: 73% | inhibition at 10 µM [3]: 87%

C[C@@H](CN[C@@H]1COc2ccccc2SC1)CSc1cccc2ccoc12
inhibition at 1 µM (Heart [1]): 68% | inhibition at 10 µM [2]: 73% | inhibition at 10 µM [3]: 82%

COc1c(C)cccc1SC[C@@H](C)CN[C@@H]1COc2ccccc2SC1
inhibition at 10 µM [2]: 28% | inhibition at 10 µM [3]: 32%

CCOc1ccccc1SC[C@@H](C)CN[C@@H]1COc2ccccc2SC1
inhibition at 10 µM [2]: 41% | inhibition at 10 µM [3]: 54%

COc1ccccc1SC[C@@H](C)CN[C@@H]1COc2ccccc2SC1
inhibition at 1 µM (Heart [1]): 65%

CC(C)c1cccc(SC[C@@H](C)CN[C@@H]2COc3ccccc3SC2)c1O
inhibition at 10 µM [2]: 38% | inhibition at 10 µM [3]: 46%

C[C@@H](CN[C@@H]1COc2ccccc2SC1)CSc1cccc2cc[nH]c12
inhibition at 10 µM [2]: 8% | inhibition at 10 µM [3]: 8%

Cc1cccc(SC[C@@H](C)CN[C@@H]2COc3ccccc3SC2)c1CO
inhibition at 1 µM (Heart [1]): 31% | inhibition at 10 µM [2]: 45% | inhibition at 10 µM [3]: 58%

C[C@@H](CN[C@@H]1COc2ccccc2SC1)CSc1cccc2c1OCC2
inhibition at 1 µM (Heart [1]): 72% | inhibition at 10 µM [2]: 47% | inhibition at 10 µM [3]: 56%

C[C@@H](CN[C@@H]1COc2ccccc2SC1)CSc1cccc(C(N)=O)c1O
inhibition at 1 µM (Heart [1]): 43% | inhibition at 10 µM [2]: 59% | inhibition at 10 µM [3]: 65%

C[C@@H](CN[C@@H]1COc2ccccc2SC1)CSc1cccc2cn[nH]c12
inhibition at 1 µM (Heart [1]): 73% | inhibition at 10 µM [2]: 34% | inhibition at 10 µM [3]: 44%

C[C@@H](CN[C@@H]1COc2ccccc2SC1)CSc1cccc(F)c1O
inhibition at 1 µM (Heart [1]): 54% | inhibition at 10 µM [2]: 38% | inhibition at 10 µM [3]: 40%
